Results as given in ChEMBL document CHEMBL4359903, “1,2,4-Oxadiazole derivatives targeting EGFR and c-Met degradation in TKI resistant NSCLC” (Eur J Med Chem, 2019).
Active and inactive are the calls of the source. The rule behind the calls is not given here.

Tests used:
MDA-MB-231 = experiment: Antiproliferative activity against human MDA-MB-231 cells assessed as reduction in cell viability incubated for 72 hrs by MTT assay; format: functional, cell-based; details: MDA-MB-231, 72 h
Procedure, shortened: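 MTT viability assay after 72 h of drug exposure. Cells seeded at 5000 per well in 10% FBS and left overnight, then treated in 5% FBS. MTT added for 1 h, dye dissolved in DMSO, absorbance read at 570 nm. Viability given relative to vehicle-treated cells.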

NCI-H1975 [1] = experiment: Antiproliferative activity against human NCI-H1975 cells harbouring EGFR L858R/T790M double mutant assessed as reduction in cell viability incubated for 48 hrs by MTT assay; format: functional, cell-based; details: NCI-H1975, 48 h
Procedure, shortened: (§1)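 Cells seeded at 5000 per well in 10% FBS and left overnight, then exposed to agent or DMSO in 5% FBS for 48 h. MTT added for 1 h, dye dissolved in DMSO, absorbance read at 570 nm. Viability given as percent of vehicle control. At least three independent experiments, means ± SD.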

CL97 [2] = experiment: Antiproliferative activity against human CL97 cells harbouring EGFR G719A/T790M mutant assessed as reduction in cell viability incubated for 48 hrs by MTT assay; format: functional, cell-based; details: CL97, 48 h; procedure, shortened: as §1
A549 [3] = experiment: Antiproliferative activity against wild type human A549 cells assessed as reduction in cell viability incubated for 72 hrs by MTT assay; format: functional, cell-based; details: A549, 72 h
PC-9 [4] = experiment: Antiproliferative activity against human PC9 cells harbouring EGFR delE746-A750 mutant assessed as reduction in cell viability incubated for 72 hrs by MTT assay; format: functional, cell-based; details: PC-9, 72 h
[5] = tested on: Epidermal growth factor receptor (Homo sapiens), P00533 [UNDEFINED MUTATION]; experiment: Induction of EGFR E746-A750 deletion mutant degradation in human PC9 cells assessed as reduction in EGFR expression at 0.2 to 0.6 uM incubated for 48 hrs by Western blot analysis; format: cell-based
Procedure, shortened: (§2)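 After 48 h treatment, cells were scraped and lysed in 1% SDS, 50 mM Tris-HCl pH 8.0, 10 mM EDTA with protease and phosphatase inhibitors. Lysates sonicated, protein measured by BCA, equal amounts run on SDS-PAGE and blotted to nitrocellulose. Primary antibodies (EGFR, c-Met, S473-Akt, Akt, GAPDH) used at 1:1000 overnight at 4 °C, HRP secondaries at 1:5000, ECL detection.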

[6] = tested on: Epidermal growth factor receptor (Homo sapiens), P00533 [L858R,T790M]; experiment: Induction of EGFR L858R/T790M double mutant degradation in human NCI-H1975 cells assessed as reduction in EGFR expression at 0.2 to 0.6 uM incubated for 48 hrs by Western blot analysis; format: cell-based; procedure, shortened: as §2
[7] = molecular target: Hepatocyte growth factor receptor (Homo sapiens) (UniProt P08581); experiment: Induction of c-MET degradation in human CL97 cells harbouring EGFR G719A/T790M assessed as reduction in c-Met expression at 0.2 to 0.6 uM incubated for 48 hrs by Western blot analysis; format: cell-based; procedure, shortened: as §2
[8] = molecular target: Epidermal growth factor receptor (Homo sapiens) (UniProt P00533); experiment: Inhibition of EGFR in wild type human A549 cells assessed as reduction in Akt phosphorylation at 0.2 to 0.6 uM incubated for 48 hrs by Western blot analysis; format: cell-based; procedure, shortened: as §2
[9] = molecular target: Epidermal growth factor receptor (Homo sapiens) (UniProt P00533); experiment: Effect on EGFR degradation in wild type human A549 cells assessed as reduction in EGFR mRNA expression at 0.2 to 0.6 uM incubated for 48 hrs by RT-PCR analysis; format: cell-based
Procedure, shortened: (§3)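 Total RNA extracted with TRIzol from H1975 and A549 cells treated at 0.2–0.6 µM. EGFR and c-Met mRNA assessed by RT-PCR.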

[10] = tested on: Epidermal growth factor receptor (Homo sapiens), P00533 [L858R,T790M]; experiment: Induction of EGFR L858R/T790M double mutant degradation in human NCI-H1975 cells assessed as change in EGFR expression at 0.2 to 0.6 uM incubated for 48 hrs by RT-PCR analysis; format: cell-based; procedure, shortened: as §3
A549 [11] = experiment: Cell cycle arrest in human A549 cells assessed as increase in accumulation of cells at G2/M phase at 0.2 to 0.6 uM incubated for 48 hrs by propidium iodide based flow cytometry; format: functional
Procedure, shortened: (§4)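 Cells plated at 3 × 10^5 per 6-cm dish and left overnight, then treated for 24 h and 48 h. Pellets fixed in 70% ethanol and stained with 40 µg/ml propidium iodide plus 20 µg/ml RNase A, 30 min on ice in the dark. DNA content read on a FACSCalibur flow cytometer.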

PC-9 [12] = experiment: Cell cycle arrest in human PC9 cells harbouring EGFR delE746-A750 […] assessed as increase in cells accumulation at G2/M phase at 0.4 to 0.8 uM incubated for 48 hrs by propidium iodide based flow cytometry; format: functional; procedure, shortened: as §4
CL97 [13] = experiment: Cell cycle arrest in human CL97 cells harbouring EGFR G719A/T790M mutant assessed as increase in cells accumulation at G2/M phase at 0.4 to 0.8 uM incubated for 48 hrs by propidium iodide based flow cytometry; format: functional; procedure, shortened: as §4
NCI-H1975 [14] = experiment: (§5) Antitumor activity against human NCI-H1975 cells harbouring EGFR L858R/T790M double mutant xenografted in athymic Nude-Foxn1nu BALB/c mouse assessed as tumor growth inhibition at 150 mg/kg, po administered once daily via gavage for 20 days measured twice a week by caliper method relative to control; format: functional; details: 480 h, read-out: TGI
Procedure, shortened: (§6)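 Female Balb/c nude mice, 5 weeks old, injected subcutaneously in the right flank with 10^6 H1975 cells in 0.1 ml. Randomized at about 50 mm3, n = 8 per group. Gavaged once daily for 20 days with vehicle (10% DMSO/0.1% Tween 80/0.5% methylcellulose in sterile water) or 50 or 150 mg/kg. Calipers, V = width² × length × 0.52; volume and body weight twice weekly; Student's t-test.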

[15] = Toxicity in athymic Nude-Foxn1nu BALB/c mouse xenografted with human NCI-H1975 cells harbouring EGFR L858R/T790M double mutant assessed as body weight loss at 50 to 150 mg/kg, po administered once daily via gavage for 20 days measured twice a week; format: organism-based; details: in vivo, 480 h; procedure, shortened: as §6
NCI-H1975 [16] = experiment: Antitumor activity against human NCI-H1975 cells harbouring EGFR L858R/T790M double mutant xenografted in athymic Nude-Foxn1nu BALB/c mouse assessed as reduction in EGFR expression in tumor lysates administered once daily via oral gavage for 20 days measured on day 20 by Western blot analysis; format: functional; details: Neoplasm, Lysate
Procedure, shortened: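 H1975 xenografts in nude mice gavaged daily for 20 days with vehicle, 50 or 150 mg/kg. At study end mice were killed by CO2, and tumor lysates from four representative tumors per group were immunoblotted for EGFR and c-Met. Band intensities quantified by densitometry.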

NCI-H1975 [17] = experiment: as §5, with “50” for “150”, “days in presence of gefitinib” for “days”; format: functional; details: 480 h, read-out: TGI
Procedure, shortened: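 H1975 subcutaneous xenografts in female nude mice, randomized at about 50 mm3, n = 8 per group. Four arms gavaged once daily for 20 days: vehicle, gefitinib 50 mg/kg, test agent 50 mg/kg, or both at 50 mg/kg each. Tumor volume by calipers (width² × length × 0.52), measured twice weekly.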

Chain of Hepatocyte growth factor receptor (Homo sapiens) (P08581 whole entry): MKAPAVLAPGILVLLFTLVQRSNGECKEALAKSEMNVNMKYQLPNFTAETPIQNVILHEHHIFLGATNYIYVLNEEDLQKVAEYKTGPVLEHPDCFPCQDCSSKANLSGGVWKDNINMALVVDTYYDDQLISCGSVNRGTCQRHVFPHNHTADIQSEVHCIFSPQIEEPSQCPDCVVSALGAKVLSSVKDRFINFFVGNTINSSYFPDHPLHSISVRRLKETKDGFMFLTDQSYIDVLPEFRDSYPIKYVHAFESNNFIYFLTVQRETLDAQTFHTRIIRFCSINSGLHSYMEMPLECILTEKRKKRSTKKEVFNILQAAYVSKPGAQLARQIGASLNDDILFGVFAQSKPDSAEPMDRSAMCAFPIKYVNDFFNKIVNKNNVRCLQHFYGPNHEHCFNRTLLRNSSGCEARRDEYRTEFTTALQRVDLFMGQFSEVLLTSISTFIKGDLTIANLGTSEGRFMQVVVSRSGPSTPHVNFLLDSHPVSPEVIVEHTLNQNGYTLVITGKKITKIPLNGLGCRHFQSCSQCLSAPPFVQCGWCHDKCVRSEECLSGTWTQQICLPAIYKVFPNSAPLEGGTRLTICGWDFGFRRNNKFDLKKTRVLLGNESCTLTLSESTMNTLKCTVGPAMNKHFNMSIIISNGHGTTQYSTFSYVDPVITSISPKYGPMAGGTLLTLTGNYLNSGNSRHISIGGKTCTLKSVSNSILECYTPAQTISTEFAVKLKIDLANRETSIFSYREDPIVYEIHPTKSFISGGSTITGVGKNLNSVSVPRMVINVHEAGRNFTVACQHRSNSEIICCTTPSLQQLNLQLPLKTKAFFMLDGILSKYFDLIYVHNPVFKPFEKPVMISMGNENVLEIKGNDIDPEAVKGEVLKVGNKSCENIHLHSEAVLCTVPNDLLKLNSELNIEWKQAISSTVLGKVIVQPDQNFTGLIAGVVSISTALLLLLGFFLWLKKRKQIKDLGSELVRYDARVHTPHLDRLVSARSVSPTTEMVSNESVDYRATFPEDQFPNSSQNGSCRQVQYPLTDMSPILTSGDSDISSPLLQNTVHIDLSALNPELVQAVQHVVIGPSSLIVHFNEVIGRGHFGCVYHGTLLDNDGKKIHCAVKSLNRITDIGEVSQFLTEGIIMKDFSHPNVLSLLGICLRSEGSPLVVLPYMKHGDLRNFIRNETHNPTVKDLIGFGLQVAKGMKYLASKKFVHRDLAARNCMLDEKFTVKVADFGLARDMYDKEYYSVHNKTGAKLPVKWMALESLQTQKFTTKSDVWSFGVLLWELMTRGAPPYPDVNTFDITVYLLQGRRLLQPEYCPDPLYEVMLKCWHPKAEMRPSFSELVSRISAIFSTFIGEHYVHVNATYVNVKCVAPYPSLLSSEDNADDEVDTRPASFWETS

IC50 (MDA-MB-231): 200 nM | IC50 (NCI-H1975 [1]): 300 nM | IC50 (A549 [3]): 200 nM | IC50 (PC-9 [4]): 500 nM | Activity [5]: Active | Activity [6]: Active | Activity [7]: Active | Activity [8]: Active | Activity [9]: inactive | Activity [10]: inactive
SMILES: O=C(Nc1cccc(-c2nc(-c3ccc(NC(=O)c4cccnc4)cc3Cl)no2)c1)Nc1ccc(NC(=O)C2CC2)c(C(F)(F)F)c1
IC50 (CL97 [2]): 600 nM | Activity (A549 [11]): Active | Activity (PC-9 [12]): Active | Activity (CL97 [13]): Active | inhibition in vivo at 150 mg/kg (NCI-H1975 [14]): 60% | Activity [15]: Non-Toxic | Activity (NCI-H1975 [16]): Dose-dependent effect | inhibition in vivo at 50 mg/kg (NCI-H1975 [17]): 72%
